Compound activity from PubChem BioAssay.
Cneo AK release: causes C. neoformans cell lysis; lysis activity, % at 15 µM; adenylate kinase release luminescence, 4 h; normalised: neutral wells 0, clomiphene wells 100; 360,000 compounds, 0.2% hits; AID 651654;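 active = mean lysis activity across replicates of at least 80%, whatever share of replicates individually reach that level; inactive = mean lysis activity below 80%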
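Schedule: static 4 h at 37 °C with compound, 1 h detection; system: C. neoformans cells; benchmarks: Clomiphene as positive control; buffer or medium: fresh YPD medium; measure: luminescence rise reflecting yeast cell lysis; measured by: luminescent adenylate kinase detection reagent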
FGF22 binding: shifts melting point of recombinant human FGF22. Q9HCT0. recombinant FGF22 thermal shift, SYPRO orange fluorescence; percent of sucrose octasulfate shift, DMSO zero. activity (Tm shift, normalised), % at 9.99 µM. 340,000 compounds, 1.5% hits;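 active = mean Tm shift, scaled 0 neutral to 100 positive control, at about 1.3% or above, every replicate too, limit read from the data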
HIV Env fusion: HIV envelope-mediated fusion inhibition; inhibition, % at 12.3 µM; HeLa-JRFL Env/CEM21 cell fusion, luciferase; 360,000 compounds, 1.1% hits;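 active = mean replicate inhibition score of at least 50 and every replicate individually at or above 50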;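 note: 0% = plate neutral controls and 100% = maraviroc near 300 nM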
Ecoli rRNA inh: inhibits bacterial ribosomal RNA function over humanized ribosomes. E. coli WT GFP vs humanized-ribosome RFP mutants, fluorescence, 24 h; hits give low values; DMSO median 0, no signal -100. GFP signal change (wild-type ribosome), % (concentration not given with the values). 350,000 compounds, 1.6% hits;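 active = significant combined selectivity score with lowered wild-type GFP, culture density cut under 30%, mutant RFP and density less affected; inactive = any of these conditions unmet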
PGC1a acetyl inh: PGC1a acetylation modulation, inhibitor mode | U2OS PGC1a acetylation, AlphaScreen anti-acetyl-lysine; with virally co-expressed GCN5 acetyltransferase | inhibition, % at 15.6 µM | 350,000 compounds, 0.17% hits;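 active = every replicate shows inhibition of at least 40%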;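 note: 0% = neutral control wells and 100% = positive control wells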
ERAP1 HTS inh: inhibitors of human ERAP1 aminopeptidase; Q9NZ08; recombinant ERAP1, Leu-AMC fluorescence, 60 min; inhibition, % at 10.7 µM; 340,000 compounds, 0.15% hits; AID 652197;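 active = mean replicate inhibition of at least 30%, or all replicates individually reaching that 30% level; inactive = mean below 30% and not every replicate reaching it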;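 note: 0% = neutral control wells and 100% = L-leucinethiol positive control wells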
Target sequence (Q9NZ08 whole entry, looked up): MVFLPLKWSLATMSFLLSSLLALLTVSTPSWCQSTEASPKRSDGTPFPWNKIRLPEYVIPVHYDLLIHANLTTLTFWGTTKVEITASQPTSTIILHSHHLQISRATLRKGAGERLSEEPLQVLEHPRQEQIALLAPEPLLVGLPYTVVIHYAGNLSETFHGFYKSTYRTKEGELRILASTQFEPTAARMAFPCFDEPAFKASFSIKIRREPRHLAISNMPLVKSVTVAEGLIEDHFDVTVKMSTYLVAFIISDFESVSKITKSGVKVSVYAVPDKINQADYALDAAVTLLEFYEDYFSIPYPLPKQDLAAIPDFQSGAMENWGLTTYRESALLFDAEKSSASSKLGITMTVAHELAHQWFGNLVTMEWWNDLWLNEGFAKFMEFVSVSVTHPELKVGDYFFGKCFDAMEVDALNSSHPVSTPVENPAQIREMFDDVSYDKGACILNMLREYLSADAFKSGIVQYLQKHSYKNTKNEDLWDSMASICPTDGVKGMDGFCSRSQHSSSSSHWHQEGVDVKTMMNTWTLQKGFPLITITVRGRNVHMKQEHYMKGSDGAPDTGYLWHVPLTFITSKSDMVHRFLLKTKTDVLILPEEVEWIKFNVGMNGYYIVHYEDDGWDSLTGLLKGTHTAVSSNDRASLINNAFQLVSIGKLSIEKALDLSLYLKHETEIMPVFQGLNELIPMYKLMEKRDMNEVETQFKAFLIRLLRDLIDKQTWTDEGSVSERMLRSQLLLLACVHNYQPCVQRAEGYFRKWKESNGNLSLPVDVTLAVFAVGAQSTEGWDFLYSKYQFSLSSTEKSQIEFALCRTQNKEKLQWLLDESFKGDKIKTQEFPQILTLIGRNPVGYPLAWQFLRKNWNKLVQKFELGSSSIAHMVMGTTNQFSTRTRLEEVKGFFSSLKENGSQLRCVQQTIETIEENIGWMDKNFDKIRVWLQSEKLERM
Starred values were filed as active, the others as inactive; i = inactive; / = not tested or not shown; ! = not confirmed by another sample; [ ] = dose if it differs, or a comment. Hits are enriched below; roughly 3.5% of the tested compounds scored in any of these assays.

SMILES	Cneo AK release	FGF22 binding	HIV Env fusion	Ecoli rRNA inh	PGC1a acetyl inh	ERAP1 HTS inh
O=C(NN=Cc1ccccc1O)c1cccc([N+](=O)[O-])c1	-1	0	-12	-27*	40	-4
CCCCc1cc(=O)oc2c(CN(CC)CC)c(O)c(Cl)cc12	1	/	/	/	5	/
O=C(NCC[C@H]1CC[C@@H](NS(=O)(=O)c2ccc(F)cc2)[C@H](CO)O1)c1ccc2c(c1)OCO2	95*	0	6[16.7 µM]	-8	-3	1
C[C@@H]1CN([C@@H](C)CO)C(=O)c2cc(C#Cc3ccccc3F)cnc2O[C@@H]1CN(C)S(=O)(=O)c1ccccc1F	0	-1	56*[16.7 µM]	0	0	-4
COc1ccc(C2=NN(CCC(=O)NCC3CCCO3)C(=O)CC2)cc1 (stereo unspecified)	1	0	-3	6	-1	-8
CCOC(=O)C1=C(CS(=O)(=O)c2ccccc2)NC(=O)NC1c1ccccc1 (stereo unspecified)	-1	/	-76	/	-38	/
COc1ccccc1/C=C1\SC(=S)N(CCC(=O)Nc2cccc(O)c2)C1=O	-1	0	70*	-31*	/	3
COc1ccc(NC(=O)Nc2ccc3c(c2)C(=O)N([C@H](C)CO)C[C@H](C)[C@@H](CN(C)Cc2ccc(Cl)c(Cl)c2)OCCCC[C@H](C)O3)cc1	1	0	26[16.7 µM]	-2	-4	3
CCn1ccnc1CN(C)Cc1cn(-c2ccccc2)nc1-c1ccc(OC)cc1F	-2	45*	0	-37	/	3
C[C@H](CO)N1C[C@H](C)[C@H](CN(C)C(=O)Nc2cccc3ccccc23)Oc2ncc(-c3ccc(F)cc3)cc2C1=O	13	-1	39*[16.7 µM]	-9	1	-2
CC(C)=CCN1CCN(Cc2ccc3nsnc3c2)CC1CCO (stereo unspecified)	/	43*	0	11	/	6
CC[C@@]12C(=O)N(c3ccccc3)C(=O)N1[C@H](c1ccc(OC)cc1)[C@@H]1C(=O)N(C(C)(C)C)C(=O)[C@@H]12	1	0	73*	-5	10	-4
CC(=O)c1cccc(-c2csc3ncnc(Sc4nnnn4C)c23)c1	-2	0	-185	3	/	-1
COc1ccc(S(=O)(=O)Nc2ccc3c(c2)C(=O)N([C@@H](C)CO)C[C@@H](C)[C@H](CN(C)Cc2ccc4c(c2)OCO4)OCCCC[C@H](C)O3)cc1	4	1.3*	-97[16.7 µM]	4	-4	-2
CO[C@H]1CN(C)C(=O)c2ccc(NC(=O)C3CC3)cc2OC[C@H](C)N(Cc2cc(F)ccc2F)C[C@@H]1C	-5	0	81*[16.7 µM]	-1	-15	3
CC(C)(C)OC(=O)NCc1ccc(CNC(=O)c2[nH]cnc2C(=O)Nc2ccccc2F)cc1	1	43*	33	12	/	3
COc1ccccc1CNC(=O)CC1C(=O)NCCN1C1Cc2ccccc2C1 (stereo unspecified)	0	0	8	2	-5	-1
COc1cccc(C(=O)Oc2cc3c4c(c2)C(C)=CC(C)(C)N4C(=O)C3=O)c1	0	-1	/	-20*	11	-1
COc1c(F)c(F)c(C(=O)Nc2ccc3oc(-c4ccncc4)nc3c2)c(F)c1F	4	/	/	/	6	/
CCCCNC(=O)c1onc(CSc2cc(C)ccc2C)c1C(=O)O	1	1	-13	-40*	0	1
N#CC(c1ccc(=O)[nH]n1)c1ccc(Cl)cc1Cl (stereo unspecified)	/	0	-1	4	/	5
Cc1ccc(C2=NCCn3c2c2ccc(C(F)(F)F)cc2[n+]3[O-])cc1	-3	43*	/	3	/	10
Cc1ccc(S(=O)(=O)N(C)C[C@@H]2Oc3ccc(NC(=O)CCC(F)(F)F)cc3C(=O)N([C@H](C)CO)C[C@H]2C)cc1	-4	-1	-18[16.7 µM]	-3	1	6
Cc1ccc(-c2nc(CS(=O)CC(=O)NCc3ccco3)c(C)o2)cc1 (stereo unspecified)	-1	0	1	-3	/	0
Cc1ccc(S(=O)(=O)N(C)C[C@H]2Oc3ccc(NC(=O)C4CC4)cc3CC(=O)N([C@H](C)CO)C[C@@H]2C)cc1	54	0	/	-3	5	-1
SMILES	Cneo AK release	FGF22 binding	HIV Env fusion	Ecoli rRNA inh	PGC1a acetyl inh	ERAP1 HTS inh
COc1ccc(NC(C)=[N+](C)CCNS(=O)(=O)c2ccc(Cl)cc2)cc1Cl	0	0	i	4	2	14
COc1cccc(NC(=S)NC(=O)Cc2ccc(Cl)cc2)c1	83*	/	7	-31	8	4
O=C(N/N=C/C=C/c1ccco1)C(O)c1ccccc1 (stereo unspecified)	0	/	-30	/	1	/
CC1c2ccsc2CCN1C(=O)NC(=O)c1ccc(Cl)cc1 (stereo unspecified)	-7	0	11	15	13	0
O=C(c1ccccc1)N1Cc2ccccc2C[C@]2(N=C(c3ccc(OCCCO)cc3)O[C@@H]2c2ccccc2)C1=O	65	0	-4[16.7 µM]	/	/	-4
CCc1nc2ccccc2c(C(=O)OCC(=O)Nc2cccc(S(=O)(=O)N3CCOCC3)c2)c1C	1	/	100*	/	-25	/
CCn1c(=S)sc2c(=O)n(CC(=O)Nc3ccc(Cl)cc3)c(C)nc21	-1	0	1	-20*	6	-1
O=C(COC(=O)C1CCC(=O)N1)Nc1ccc(Oc2ccccc2)cc1 (stereo unspecified)	-14	1	9	-9	0	4
O=C(O)c1cccc(NC(=S)NC(NC(=O)c2cccc([N+](=O)[O-])c2)C(Cl)(Cl)Cl)c1 (stereo unspecified)	-2	2.8*	9	4	2	-11
CC(=O)c1ccc(N2CCN(S(=O)(=O)c3cccc4nsnc34)CC2)cc1	/	43*	3	6	-11	-2
O=C(Nc1ccc(N2CCOCC2)c(Cl)c1)c1ccc(Br)o1	3	/	-122	/	-4	/
CCOC(=O)c1ccc(NC(=O)NC2CC3CCC(C2)N3C(=S)NC)cc1 (stereo unspecified)	24	0	-7	3	8	1
O=C(NNC(=O)C1CCCCC1)c1ccc(Br)cc1	/	0	7	-24*	/	3
CC(C)(C)NC(=O)CSc1nnc(-c2ccccn2)n1Cc1ccccc1	-3	0	6	-3	-16	-2
COc1ccc(NC(=S)N(Cc2cccc(Br)c2)CC2CCC(C(=O)O)CC2)cc1 (stereo unspecified)	2	/	-17	-6	11	-2
Cc1ccc2c(c1)Sc1c(ccc3ccccc13)N2	-2	0	-244	-27*	-14	-1
Cc1nn(C(C)(C)C)c(C)c1/C=N/OC(=O)Nc1ccc(Cl)c(Cl)c1	-5	0	65*	-53	/	/
CCOc1ccccc1CNc1ncnc2ccc(-c3c(C)noc3C)cc12	-1	0	70*	-50	-1	-2
